# Results as given in the RNAGym collection of RNA variant scans (doi:10.1126/science.aae0568).
# This sample holds only a part of the variants without activity.
# B1: tRNA (parent)
# chain: GUUCCGUUGGCGUAAUGGUAACGCGUCUCCCUCCUAAGGAGAAGACUGCGGGUUCGAGUCCCGUACGGAACG
# Variants of: B1
# Assay: yeast fitness relative to wild type (ratio to wild type); higher = fitter; tRNA-Arg(CCU), competitive growth, 37 C, YPD
# Summary of the method: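 Genotype frequency changes were the basis for Darwinian fitness relative to wild type. The frequencies came from 100-nucleotide paired-end sequencing of gene amplicons from the start population and each end population of pooled yeast strains with tRNA-Arg(CCU) gene variants at the native locus. Competition ran in YPD at 37°C for 24 hours in six replicates, genotypes needed ≥ 100 starting reads, and estimates < 0.5 were set to 0.5.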
row,Variant,yeast fitness
1,GUUCCGUUGGCGUAAUGGUUACACGUCUCCCUCCUAAGGAGAAGACUGCGGGUUCGAGUCCCGUACGGAACG [A20U G23A],0.822
2,GUUCCGUUGGCGUAAUGGUAACGCGUCUCCCUUCUCAGGAGAAGACUGCGGGUUCGAGUCCCGUACGGAGCG [C33U A36C A70G],≤ 0.5
3,GUUCCGUUGGCGUAAUGGUGACGCGUCUCCCUCCUAAGGAGAAGACUAGGGGUUCGAGACCCGUACGGAACG [A20G G48A C49G U59A],≤ 0.5
4,GUUCCGUUGGCGUAAUGGUAACGCGUCUCUCUCCUAAGGAGAAGACUGCGGGUUCGAGUCCCGUAAGGAACG [C30U C66A],0.765
5,GUUCCGUUGGCGUAAUGGUAACGGGACUGCCACCUAAGGAGAAGACUGCGGGUUCGAGUCCCGUACGGAACG [C24G U26A C29G U32A],0.516
6,GUUCCGUAGGCGUAAUGGUAACGCGUCUCCCUCCUAGGGAGAGGACUGCGGGUUCGAGACCCGUACGGAACG [U8A A37G A43G U59A],0.582
7,GUUCCGUUGGCGUAAUGGUUACGCGUCUGCCUCCUAAGGAGAAGACUGGGGGUUCGAGUCCCGUACGGAACG [A20U C29G C49G],0.5
8,GUUCCGUUGACGUAAUGGUAACGCGUCUCCCUCCUAAGGAGAAGACUGCGAGUUGGAGUCCCGUACUCAACG [G10A G51A C55G G67U G68C],≤ 0.5
9,GUUCCGUUGGCCUAAUGGUUACGCGUCUCCCUCCUGAGGAGAAGAAUGCGGGUACGAGUCCCGUACCGAACG [G12C A20U A36G C46A U54A G67C],≤ 0.5
10,GUUACGUCGGCGUAAUGGAAACGCGUUUCCCUCCUAACGAGAAGACUGCGGGUUUGAGUCCCGUACGGAACG [C4A U8C U19A C27U G38C C55U],≤ 0.5
11,GUUCCGUUGGCGUAAUGGUAAUGCGUCUCCCUCCUAAGGAGAAGUCUGAGGGUUCGAGUCCCGUACGGAACG [C22U A45U C49A],≤ 0.5
12,GUUCCGUUGGCGUAAUGGUAACGCGUCUCCCUCCUUAGGAGAAGACUGCGGGUUCGGGUCCCCUACGGAACG [A36U A57G G63C],0.563
13,GUUCCGUUGGCGUCAUGGUAACGCGGCUACCUCCUAAGGAGCAGACUGCGGGUUCGAGUCCCGUACGGAACG [A14C U26G C29A A42C],≤ 0.5
14,GUUCCGAUGGCGUAAUGGUAACGCGUCUUCCUCAUAAGGAGAAGACUGCCGGUUCGAGUCCCGUCCGGAACG [U7A C29U C34A G50C A65C],≤ 0.5
15,GUUCCGUUGGCGUAAUGGUAACGUGUCUCCCUCCUAAGGAGAAGGCUGCGGGUUCGAGUCCCGUACGCAACG [C24U A45G G68C],0.641
16,GUUCCGUUGGCGUAAUGGUAACGCGUCUCCCUCCUAAGGAGAAGACUGCGGGUUCGAGUCACGUGCGAAACG [C61A A65G G68A],≤ 0.5
17,GUUCCGUUGGCGUAAUGGCAACACGUCUCCCUCCUACGGAGAAGACUGCGGGUUCGAGUCCCGUACGGAACG [U19C G23A A37C],≤ 0.5
18,GUUUCGUUGGCGUAAUGGUAAUGCGUCUCCUUCCUAAGGAGAAGACUGCGGGUUCGAGUGCCGUACGGAGCG [C4U C22U C31U C60G A70G],0.52
19,GUUCCGUUCGCGUAAUGGUAACGCGUCUUCCUCCUAAGGAGAAGACUGCGGGUUGGAGUCCCGUACGGAACG [G9C C29U C55G],≤ 0.5

row,Variant,yeast fitness
1,GUUCCGUUGGCGUAAUGGUGACGCGUCUCCCUACUAAGGAGAUAACUGCGGGUUCGAGUCCCGUACGGCACG [A20G C33A A43U G44A A69C],≤ 0.5
2,GUUCCGUUGGCGUAAUGGUAACGCGUCUCCCUCCUAAGGAGAAGGCUACGGGUUCGAGUCCCGUACGGAACG [A45G G48A],1.1
3,GUUCCGUUGGCGUAAUGGUAAUGCGUCUCCCUCCUAAGGAGAAGACUGCGGGUUCGAGUCACGUACGGAACG [C22U C61A],0.612
4,GUUCCGUUGGCAUAAUGGUAACGCGUCUCCCUCCUAAGGAGGAGACUGCGGGUUCGAGUCCCGUUCGGAACG [G12A A42G A65U],≤ 0.5
5,GUCCCGUUGGCGUAAUGGUAACGCGUCUCCCUCCUAAGGAGAAGAAUGCGGGUUCAAGUCCCGUACGGAACG [U3C C46A G56A],0.699
6,GUUUCGUUGGCGUAAUGGUAACGCGUCUCCCUCCUAGGGAGAAGAUUGCGGGUUCGAGUCCCGUACGGAACG [C4U A37G C46U],0.54
7,GUUCCGUUGGCGUAAUGGUAACGCGUCUCCCUCCUGAGGAGAAGACUAGGGGUUCGAGUCCCGUACGGAACG [A36G G48A C49G],0.63
8,GUUCCGUUGGCGUUAUGGUAACACGUCUCCCUCCUAAGGAGAAGACUGCGGGUUCGAGUCCCGUACGGAACG [A14U G23A],≤ 0.5
9,GGUCCGUUGGCGUAAUGGUAACGCGUCUCCCUCCUAAGGAGAAGACUGCGGGUUCGAGUCCCGUACGGUACG [U2G A69U],0.743
10,GUUCGGUUGGCGUAAUGGUAACACGUCUCCCUCCUAAGGAGAACACUGCGGGUUCGAGUCCCGUACUGAACG [C5G G23A G44C G67U],0.589
11,GUUUCGUUGGCGUAAUGGUACCGUGUCUCCCUCCUAAAGAGAAGACUGCGGGUUCGAGUCCCCUACGGAACG [C4U A21C C24U G38A G63C],≤ 0.5
12,GUUCCGUUGGCGUUGUGGUAACGCGUCUCCCUCCUAAGGAGAAGCCUGCAGGUUCGAGUCCUGUACGGAACG [A14U A15G A45C G50A C62U],0.526
13,GUUCCGUUGGCGUUAUGGUAACGCGUCUCCCUCCUAAGGAGAAGACUGCGAGUUCGAGUCGCGUACGGAACG [A14U G51A C61G],0.602
14,GUUCCGUUGGCGUAAUGGUAACGCGUCUCCAUCCUAAGGAGAAGACUCCGGGUCCGAGUCACGUACGGAGCG [C31A G48C U54C C61A A70G],≤ 0.5
15,GUUCCGUUGGCGUAACGGUAACGCGUCUCCCUCCUAAGGAGAAGACUGCGGGUCCGAGUCCCGUACGGAACG [U16C U54C],0.723
16,GUUCCGUUGGCGUAAUGGUAACGCGUCUCCCUCCUAAGGAGAUGAAUGCGGGUUCGAGUCCCGUCCGGAUCG [A43U C46A A65C A70U],≤ 0.5
17,GUUCCGUUGGCGUAAUGGUAACGCGACUCCCUCCUAAGGAGAAGACUGCGGAUUCGAGUCCCGUACGGAUCG [U26A G52A A70U],≤ 0.5
18,GUUCCGUUGGCGUAAUGGUAACGCGCGUCCCUCCUAAGGAGAAGACUGCGGGUUCGAGUCCCGUACGCAACG [U26C C27G G68C],≤ 0.5
19,GUUCCGUUGGCGUAAUGGUAACGCGUCUCCCUCCUAAGGAGCAGAGUGCGGGUUCGAGUCCCGUUCCGAACG [A42C C46G A65U G67C],≤ 0.5
